In ChEMBL document CHEMBL1134336, “Synthesis and SAR of a new series of COX-2-selective inhibitors: pyrazolo[1,5-a]pyrimidines” (J Med Chem, 2001):

Legend:
[1] = molecular target: T1, Prostaglandin G/H synthase 2 (Homo sapiens) (UniProt P35354); assay: Percentage inhibition of Prostaglandin G/H synthase 2 activity in human whole blood (HWB) at 10 uM; assay type: tissue-based
T1 sequence (whole entry): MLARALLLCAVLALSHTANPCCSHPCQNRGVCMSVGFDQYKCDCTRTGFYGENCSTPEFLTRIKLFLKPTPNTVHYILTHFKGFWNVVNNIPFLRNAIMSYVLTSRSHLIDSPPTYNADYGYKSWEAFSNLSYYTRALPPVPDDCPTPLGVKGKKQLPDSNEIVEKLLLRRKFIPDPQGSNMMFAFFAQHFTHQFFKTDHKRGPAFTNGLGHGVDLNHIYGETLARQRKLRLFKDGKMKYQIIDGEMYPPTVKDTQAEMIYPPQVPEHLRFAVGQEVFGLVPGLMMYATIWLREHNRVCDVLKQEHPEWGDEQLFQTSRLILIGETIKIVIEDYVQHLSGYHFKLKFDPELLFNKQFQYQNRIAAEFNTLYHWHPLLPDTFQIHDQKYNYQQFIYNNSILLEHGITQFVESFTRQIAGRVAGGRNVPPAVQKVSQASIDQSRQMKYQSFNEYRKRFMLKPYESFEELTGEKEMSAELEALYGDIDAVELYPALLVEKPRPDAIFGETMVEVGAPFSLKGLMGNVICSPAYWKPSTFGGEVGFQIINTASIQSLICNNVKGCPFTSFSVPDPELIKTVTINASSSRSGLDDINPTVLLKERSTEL
Outline: (§1)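 COX-2: human whole blood stimulated with lipopolysaccharide 026:B6, 37 °C, 24 h, with aspirin (20 µg/mL) to block COX-1. PGE2 by enzyme immunoassay after centrifugation. Run in duplicate or repeated.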

[2] = molecular target: T2, Prostaglandin G/H synthase 1 (Homo sapiens, UniProt P23219); assay: Percentage of inhibition of Prostaglandin G/H synthase 1 activity in human whole blood (HWB) at 10 uM; assay type: tissue-based
Outline: (§2)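 COX-1: human blood left to clot spontaneously 5 h at 37 °C, then A23187 (5 μM) 30 min further. Stopped at 0 °C with EGTA/MeOH; supernatant TXB2 by enzyme immunoassay. Run in duplicate or repeated.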

[3] = molecular target: T1, Prostaglandin G/H synthase 2 (Homo sapiens); assay: Percentage of inhibition of Prostaglandin G/H synthase 2 activity in human whole blood (HWB) at 1 uM; assay type: tissue-based; outline: as §1
[4] = molecular target: T2, Prostaglandin G/H synthase 1; assay: Percentage of inhibition of Prostaglandin G/H synthase 1 activity in human whole blood (HWB) at 1 uM; assay type: tissue-based; outline: as §2
[5] = molecular target: T2, Prostaglandin G/H synthase 1; assay type: cell-based, U-937

T2 sequence (P23219 whole entry): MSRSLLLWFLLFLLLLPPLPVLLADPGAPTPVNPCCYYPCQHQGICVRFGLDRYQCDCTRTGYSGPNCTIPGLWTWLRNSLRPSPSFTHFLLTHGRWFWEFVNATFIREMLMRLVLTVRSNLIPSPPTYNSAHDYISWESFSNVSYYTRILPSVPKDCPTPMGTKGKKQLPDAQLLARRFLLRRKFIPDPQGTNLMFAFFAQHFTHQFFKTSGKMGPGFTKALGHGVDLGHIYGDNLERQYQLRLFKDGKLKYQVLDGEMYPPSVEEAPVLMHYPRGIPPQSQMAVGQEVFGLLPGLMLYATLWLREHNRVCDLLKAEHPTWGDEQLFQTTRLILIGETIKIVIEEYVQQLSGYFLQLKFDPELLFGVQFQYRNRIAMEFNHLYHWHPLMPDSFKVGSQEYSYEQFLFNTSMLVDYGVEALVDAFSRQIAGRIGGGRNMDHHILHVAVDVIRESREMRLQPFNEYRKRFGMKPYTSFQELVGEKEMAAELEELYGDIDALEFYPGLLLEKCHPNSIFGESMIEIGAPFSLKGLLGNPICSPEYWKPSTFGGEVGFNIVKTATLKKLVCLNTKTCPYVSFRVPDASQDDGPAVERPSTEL

Row | inhibition [1] [%] | inhibition [2] [%] | inhibition [3] [%] | inhibition [4] [%] | IC50 [5] [µM] | Structure (SMILES)
1 | 90.7 | 7 | 14.8 |  |  | CS(=O)(=O)c1ccc(-c2nn3c4c(cnc3c2-c2ccc(F)cc2)SCC4)cc1
2 | 90.4 | 5.7 | 0 |  |  | CS(=O)(=O)c1ccc(-c2nn3c(-c4ccccc4)ccnc3c2-c2ccc(F)cc2)cc1
3 | 100 | 88.7 | 50.9 |  |  | CCc1nnc2c(-c3ccc(F)cc3)c(-c3ccc(S(C)(=O)=O)cc3)nn2c1CC
4 | 100 | 29.3 | 43.9 |  |  | CCCc1cnnc2c(-c3ccc(F)cc3)c(-c3ccc(S(C)(=O)=O)cc3)nn12
5 | 58.3 | 0 | 11 |  |  | CCCCc1cc(C)nc2c(-c3ccc(F)cc3)c(-c3ccc(S(C)(=O)=O)cc3)nn12
6 | 100 | 68.2 | 97.2 |  |  | Cc1cnc2c(-c3ccc(F)c(F)c3)c(-c3ccc(S(N)(=O)=O)cc3)nn2c1C
7 | 100 | 100 | 69 | 53.9 |  | Cc1c(C(F)(F)F)cnc2c(-c3ccc(F)cc3)c(-c3ccc(S(C)(=O)=O)cc3)nn12
8 | 89.7 | 69.8 | 0.9 |  |  | CCCCc1cnnc2c(-c3ccc(F)cc3)c(-c3ccc(S(C)(=O)=O)cc3)nn12
9 | 95 | 18.7 | 17.9 |  |  | CCCc1c(C)nnc2c(-c3ccc(F)cc3)c(-c3ccc(S(C)(=O)=O)cc3)nn12
10 | 56.1 | 37.3 | 32.2 |  |  | CCCc1ccnc2c(-c3ccc(F)cc3)c(-c3ccc(S(C)(=O)=O)cc3)nn12
11 | 61.2 | 47 |  |  |  | CS(=O)(=O)c1ccc(-c2nc3cccnn3c2-c2ccc(F)cc2)cc1
12 | 84.6 | 7.3 | 4.4 |  |  | Cc1c(CF)cnc2c(-c3ccc(F)cc3)c(-c3ccc(S(C)(=O)=O)cc3)nn12
13 | 100 | 42.7 | 56.5 |  |  | Cc1cnc2c(-c3ccc(F)cc3)c(-c3ccc(S(C)(=O)=O)cc3)nn2c1CO
14 | 24.6 | 33.5 |  |  |  | Cc1cc(C(=O)O)nc2c(-c3ccc(F)cc3)c(-c3ccc(S(C)(=O)=O)cc3)nn12
15 | 21.9 | 8.1 |  |  |  | Cc1cc(O)n2nc(-c3ccc(S(C)(=O)=O)cc3)c(-c3ccc(F)cc3)c2n1
16 | 100 | 71.1 | 60.8 |  |  | CC(=O)c1cnc2c(-c3ccc(F)cc3)c(-c3ccc(S(C)(=O)=O)cc3)nn2c1C
17 | 90.3 | 4.75 | 18.1 |  |  | Cc1nc(C)n2nc(-c3ccc(S(C)(=O)=O)cc3)c(-c3ccc(F)cc3)c2n1
18 | 100 | 80.8 | 61.1 |  |  | Cc1cnc2c(-c3ccc(F)cc3F)c(-c3ccc(S(C)(=O)=O)cc3)nn2c1C
19 |  | 61.3 |  |  | > 10 | Cc1nc2c(-c3ccc(F)cc3)c(-c3ccc(S(C)(=O)=O)cc3)nn2c(C)c1C
20 | 66.7 | 0 | 59.3 |  |  | Cc1ccn2c(-c3ccc(F)cc3)c(-c3ccc(S(C)(=O)=O)cc3)nc2c1C
21 | 100 | 91.8 | 50.3 | 0 |  | CCc1cnc2c(-c3ccc(F)cc3)c(-c3ccc(S(C)(=O)=O)cc3)nn2c1C
22 |  | 8.2 |  |  | > 10 | Cc1cnc2c(-c3ccc(F)cc3)c(-c3ccc(S(C)(=O)=O)cc3)nn2c1
23 | 54.6 | 7.7 |  |  |  | CCCCc1nc(C)nc2c(-c3ccc(F)cc3)c(-c3ccc(S(C)(=O)=O)cc3)nn12
24 | 0 | 7.4 | 31.9 |  |  | CCCc1c(C(=O)O)cnc2c(-c3ccc(F)cc3)c(-c3ccc(S(C)(=O)=O)cc3)nn12
25 | 100 | 54.2 | 87.6 |  |  | Cc1ccc(-c2c(-c3ccc(S(C)(=O)=O)cc3)nn3c(C)c(C)cnc23)cc1
26 | 0 | 9.8 |  |  |  | CCCCc1nccn2c(-c3ccc(F)cc3)c(-c3ccc(S(C)(=O)=O)cc3)nc12
27 | 21.3 | 34.3 |  |  |  | CS(=O)(=O)c1ccc(-c2nc3cnccc3n2-c2ccc(F)cc2)cc1
28 | 100 | 61.9 | 74.9 |  |  | CCc1nnc2c(-c3ccc(F)cc3)c(-c3ccc(S(C)(=O)=O)cc3)nn2c1C

Row | inhibition [1] [%] | inhibition [2] [%] | inhibition [3] [%] | inhibition [4] [%] | IC50 [5] [µM] | Structure (SMILES)
29 | 100 | 82.8 | 62.3 |  |  | CCc1c(C)cnc2c(-c3ccc(F)cc3)c(-c3ccc(S(C)(=O)=O)cc3)nn12
30 | 93.6 | 0 | 25 |  |  | CS(=O)(=O)c1ccc(-c2nn3c4c(cnc3c2-c2ccc(F)cc2)CSC4)cc1
31 | 0 | 0 |  |  |  | COc1cc(C)nc2c(-c3ccc(F)cc3)c(-c3ccc(S(C)(=O)=O)cc3)nn12
32 | 90.4 | 0 | 48.3 |  |  | CS(=O)(=O)c1ccc(-c2nn3c4c(cnc3c2-c2ccc(F)cc2)CCC4)cc1
33 | 90.6 | 0 | 3.5 |  |  | CS(=O)(=O)c1ccc(-c2nn3c(C(F)(F)F)ccnc3c2-c2ccc(F)cc2)cc1
34 | 82.4 | 0 | 0 |  |  | Cc1cn2c(-c3ccc(F)cc3)c(-c3ccc(S(C)(=O)=O)cc3)nc2c(C)n1
35 | 57.2 | 2.5 |  |  |  | Cc1cc(C(F)(F)F)nc2c(-c3ccc(F)cc3)c(-c3ccc(S(C)(=O)=O)cc3)nn12
36 | 41 | 8 |  |  |  | CCOC(=O)c1cc(C)n2nc(-c3ccc(S(C)(=O)=O)cc3)c(-c3ccc(F)cc3)c2n1
37 | 100 | 36.3 | 100 |  |  | Cc1cnc2c(-c3ccc(F)c(F)c3)c(-c3ccc(S(C)(=O)=O)cc3)nn2c1C
38 | 45.8 | 1.2 |  |  |  | Cc1nc2c(-c3ccc(F)cc3)c(-c3ccc(S(C)(=O)=O)cc3)nn2c(Cl)c1C
39 | 56.3 | 8.3 |  |  |  | Cc1c(C(=O)O)cnc2c(-c3ccc(F)cc3)c(-c3ccc(S(C)(=O)=O)cc3)nn12
40 | 100 | 40.4 | 57.7 |  |  | CS(=O)(=O)c1ccc(-c2nn3c4c(cnc3c2-c2ccc(F)cc2)CCCC4)cc1
41 | 100 | 0 | 37.3 |  |  | Cc1cnn2c(-c3ccc(F)cc3)c(-c3ccc(S(C)(=O)=O)cc3)nc2c1C
42 | 4.3 | 0 |  |  |  | Cc1cc2c(nc(-c3ccc(S(C)(=O)=O)cc3)n2-c2ccc(F)cc2)c(C)n1
43 | 99.1 | 22 | 22.5 |  |  | Cc1cnc2c(-c3ccc(F)cc3)c(-c3ccc(S(N)(=O)=O)cc3)nn2c1C
44 |  | 19 |  |  | > 10 | Cc1ccn2nc(-c3ccc(S(C)(=O)=O)cc3)c(-c3ccc(F)cc3)c2n1
45 | 36.2 | 35 |  |  | > 10 | CS(=O)(=O)c1ccc(-c2nn3cccnc3c2-c2ccc(F)cc2)cc1
46 | 100 | 83.8 | 84.3 | 18.9 |  | Cc1c(Br)cnc2c(-c3ccc(F)cc3)c(-c3ccc(S(C)(=O)=O)cc3)nn12
47 |  | 8.3 |  |  | > 10 | Cc1cc(C)n2nc(-c3ccc(S(C)(=O)=O)cc3)c(-c3ccc(F)cc3)c2n1
48 | 50.7 | 13.5 |  |  |  | Cc1ccn2c(-c3ccc(F)cc3)c(-c3ccc(S(C)(=O)=O)cc3)nc2n1
49 | 100 | 86.2 | 51.5 | 6.8 |  | CCCCc1cc(C)n2nc(-c3ccc(S(C)(=O)=O)cc3)c(-c3ccc(F)cc3)c2n1
50 | 14.3 | 32.5 |  |  |  | Cc1cc(Cl)n2nc(-c3ccc(S(C)(=O)=O)cc3)c(-c3ccc(F)cc3)c2n1
51 |  | 32.6 |  |  | > 10 | Cc1cn2nc(-c3ccc(S(C)(=O)=O)cc3)c(-c3ccc(F)cc3)c2nc1C
52 |  | 50.5 |  |  | > 10 | Cc1ccnc2c(-c3ccc(F)cc3)c(-c3ccc(S(C)(=O)=O)cc3)nn12
53 | 42.5 | 6 |  |  |  | CS(=O)(=O)c1ccc(-c2nc3cnccn3c2-c2ccc(F)cc2)cc1
54 | 12.3 | 0 |  |  |  | Cc1cnc2c(-c3ccc(F)cc3)c(-c3ccc(S(C)(=O)=O)cc3)nn2c1-c1ccccc1
55 | 100 | 1.2 | 40.5 |  |  | Cc1nnc2c(-c3ccc(F)cc3)c(-c3ccc(S(C)(=O)=O)cc3)nn2c1C
